This note sets out measurements from ChEMBL document CHEMBL1154229 (Bioorg Med Chem Lett, 2009).

Assay [1] has as its target T1, Bifunctional epoxide hydrolase 2 (Homo sapiens, UniProt P34913).
T1 sequence (P34913 whole entry): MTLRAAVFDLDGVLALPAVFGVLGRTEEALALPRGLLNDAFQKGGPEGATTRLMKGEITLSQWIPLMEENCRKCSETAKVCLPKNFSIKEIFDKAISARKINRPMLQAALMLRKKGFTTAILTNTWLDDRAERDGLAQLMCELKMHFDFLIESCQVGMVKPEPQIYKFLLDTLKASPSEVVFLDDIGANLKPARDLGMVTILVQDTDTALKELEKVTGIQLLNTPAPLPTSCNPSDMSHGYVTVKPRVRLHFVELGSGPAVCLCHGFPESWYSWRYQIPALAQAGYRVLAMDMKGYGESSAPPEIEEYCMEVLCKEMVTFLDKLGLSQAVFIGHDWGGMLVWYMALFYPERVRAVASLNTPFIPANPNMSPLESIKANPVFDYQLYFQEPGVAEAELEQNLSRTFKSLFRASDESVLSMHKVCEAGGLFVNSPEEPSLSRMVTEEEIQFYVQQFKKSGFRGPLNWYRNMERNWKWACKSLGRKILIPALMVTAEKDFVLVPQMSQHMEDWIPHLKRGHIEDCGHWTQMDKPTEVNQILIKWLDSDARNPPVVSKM
As to the kind of experiment: Inhibition of human soluble epoxide hydrolase in HEK293 cells assessed as DHET production. In kind it is cell-based. An outline of the steps: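 Whole-cell 14,15-DHET production assay in HEK293 cells, run with or without 10% human serum. Values come from one or two experiments, each in triplicate, with repeats within 20%.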

Assay [2] in a line: Inhibition of potassium channel IKr.
For assay [3], the target named is T2, Bifunctional epoxide hydrolase 2 (Rattus norvegicus, UniProt P80299).
T2 sequence (P80299 whole entry): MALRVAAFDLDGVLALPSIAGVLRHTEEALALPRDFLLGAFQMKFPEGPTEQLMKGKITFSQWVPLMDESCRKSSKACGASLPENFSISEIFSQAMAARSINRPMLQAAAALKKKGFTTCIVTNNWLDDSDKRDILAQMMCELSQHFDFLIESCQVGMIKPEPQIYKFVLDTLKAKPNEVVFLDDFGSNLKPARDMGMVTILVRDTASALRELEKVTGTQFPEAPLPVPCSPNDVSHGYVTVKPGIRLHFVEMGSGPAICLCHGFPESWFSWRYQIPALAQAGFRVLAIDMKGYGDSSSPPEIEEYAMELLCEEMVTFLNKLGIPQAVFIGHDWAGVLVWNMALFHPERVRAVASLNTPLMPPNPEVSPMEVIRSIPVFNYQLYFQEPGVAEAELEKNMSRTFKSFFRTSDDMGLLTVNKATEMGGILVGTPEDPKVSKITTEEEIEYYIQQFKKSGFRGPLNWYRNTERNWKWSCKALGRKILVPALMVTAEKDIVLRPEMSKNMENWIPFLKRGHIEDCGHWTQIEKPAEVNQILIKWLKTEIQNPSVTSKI
As to the kind of experiment: Inhibition of rat soluble epoxide hydrolase.

The next assay has as its target Cytochrome P450 2C9 (Homo sapiens, UniProt P11712). In words: Inhibition of CYP2C9. It is filed as ADME.
In the next assay the target is T3, Epoxide hydrolase 1 (Homo sapiens, UniProt P07099).
T3 sequence (P07099 whole entry): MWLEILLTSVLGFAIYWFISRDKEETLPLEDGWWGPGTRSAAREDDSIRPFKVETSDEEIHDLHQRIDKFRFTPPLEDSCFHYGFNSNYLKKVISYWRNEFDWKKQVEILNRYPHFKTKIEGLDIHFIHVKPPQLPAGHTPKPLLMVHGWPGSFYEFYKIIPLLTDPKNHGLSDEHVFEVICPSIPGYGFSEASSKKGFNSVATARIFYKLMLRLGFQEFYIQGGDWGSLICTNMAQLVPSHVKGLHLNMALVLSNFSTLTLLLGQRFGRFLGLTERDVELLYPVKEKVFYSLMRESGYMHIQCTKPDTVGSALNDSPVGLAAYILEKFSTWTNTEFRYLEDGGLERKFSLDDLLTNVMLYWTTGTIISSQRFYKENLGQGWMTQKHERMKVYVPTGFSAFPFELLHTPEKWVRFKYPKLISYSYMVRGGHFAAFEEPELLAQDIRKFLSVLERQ
In words: Inhibition of human microsomal epoxide hydrolase. An outline of the steps: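 Human mEH used as the counterscreen enzyme. Values come from one or two experiments, each in triplicate, with repeats within 20%.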

The next assay addresses Cytochrome P450 3A4 (Homo sapiens, UniProt P08684). As to the kind of experiment: Inhibition of CYP3A4. In kind it is ADME.
The target in a further assay is Cytochrome P450 2D6 (Homo sapiens, UniProt P10635). In words: Inhibition of CYP2D6. In kind it is ADME.
Assay [4] concerns the target T1, Bifunctional epoxide hydrolase 2. As to the kind of experiment: Inhibition of human soluble epoxide hydrolase.
The target in the next assay is L-type calcium channel. As to the kind of experiment: Inhibition of calcium channel diltiazem binding site.
Assay [5] has as its target Sodium channel protein type 5 subunit alpha (Homo sapiens, UniProt Q14524). As to the kind of experiment: Inhibition of Nav1.5 channel.

Where only a bound is given, the exact number is not on record here.

Chain of Cytochrome P450 2C9 (P11712 whole entry): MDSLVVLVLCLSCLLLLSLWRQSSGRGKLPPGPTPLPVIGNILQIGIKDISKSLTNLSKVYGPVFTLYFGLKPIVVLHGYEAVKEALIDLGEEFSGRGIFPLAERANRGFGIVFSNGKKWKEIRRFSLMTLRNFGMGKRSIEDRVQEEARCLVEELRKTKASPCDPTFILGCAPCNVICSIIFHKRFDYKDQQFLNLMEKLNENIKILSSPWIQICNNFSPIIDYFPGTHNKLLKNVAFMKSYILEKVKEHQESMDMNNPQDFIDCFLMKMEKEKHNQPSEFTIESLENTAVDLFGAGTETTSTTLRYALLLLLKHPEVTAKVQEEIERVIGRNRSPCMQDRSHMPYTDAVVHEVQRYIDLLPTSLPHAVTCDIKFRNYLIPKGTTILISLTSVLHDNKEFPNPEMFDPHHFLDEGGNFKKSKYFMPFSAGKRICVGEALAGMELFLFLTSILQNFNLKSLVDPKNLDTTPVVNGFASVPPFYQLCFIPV
Chain of Cytochrome P450 2D6 (P10635 whole entry): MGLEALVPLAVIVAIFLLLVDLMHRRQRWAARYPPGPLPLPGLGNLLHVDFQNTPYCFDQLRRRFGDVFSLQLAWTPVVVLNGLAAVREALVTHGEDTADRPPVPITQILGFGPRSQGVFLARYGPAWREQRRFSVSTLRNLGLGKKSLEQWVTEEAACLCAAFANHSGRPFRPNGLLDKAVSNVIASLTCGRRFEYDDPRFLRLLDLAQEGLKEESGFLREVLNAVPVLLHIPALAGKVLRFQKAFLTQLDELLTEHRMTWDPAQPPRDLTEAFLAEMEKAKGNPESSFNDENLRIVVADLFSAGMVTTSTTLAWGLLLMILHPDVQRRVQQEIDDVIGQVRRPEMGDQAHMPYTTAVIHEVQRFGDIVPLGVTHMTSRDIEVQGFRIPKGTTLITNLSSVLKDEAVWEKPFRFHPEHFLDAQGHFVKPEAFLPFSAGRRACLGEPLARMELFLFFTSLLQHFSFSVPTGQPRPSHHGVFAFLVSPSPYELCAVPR
Chain of Sodium channel protein type 5 subunit alpha (Q14524 whole entry): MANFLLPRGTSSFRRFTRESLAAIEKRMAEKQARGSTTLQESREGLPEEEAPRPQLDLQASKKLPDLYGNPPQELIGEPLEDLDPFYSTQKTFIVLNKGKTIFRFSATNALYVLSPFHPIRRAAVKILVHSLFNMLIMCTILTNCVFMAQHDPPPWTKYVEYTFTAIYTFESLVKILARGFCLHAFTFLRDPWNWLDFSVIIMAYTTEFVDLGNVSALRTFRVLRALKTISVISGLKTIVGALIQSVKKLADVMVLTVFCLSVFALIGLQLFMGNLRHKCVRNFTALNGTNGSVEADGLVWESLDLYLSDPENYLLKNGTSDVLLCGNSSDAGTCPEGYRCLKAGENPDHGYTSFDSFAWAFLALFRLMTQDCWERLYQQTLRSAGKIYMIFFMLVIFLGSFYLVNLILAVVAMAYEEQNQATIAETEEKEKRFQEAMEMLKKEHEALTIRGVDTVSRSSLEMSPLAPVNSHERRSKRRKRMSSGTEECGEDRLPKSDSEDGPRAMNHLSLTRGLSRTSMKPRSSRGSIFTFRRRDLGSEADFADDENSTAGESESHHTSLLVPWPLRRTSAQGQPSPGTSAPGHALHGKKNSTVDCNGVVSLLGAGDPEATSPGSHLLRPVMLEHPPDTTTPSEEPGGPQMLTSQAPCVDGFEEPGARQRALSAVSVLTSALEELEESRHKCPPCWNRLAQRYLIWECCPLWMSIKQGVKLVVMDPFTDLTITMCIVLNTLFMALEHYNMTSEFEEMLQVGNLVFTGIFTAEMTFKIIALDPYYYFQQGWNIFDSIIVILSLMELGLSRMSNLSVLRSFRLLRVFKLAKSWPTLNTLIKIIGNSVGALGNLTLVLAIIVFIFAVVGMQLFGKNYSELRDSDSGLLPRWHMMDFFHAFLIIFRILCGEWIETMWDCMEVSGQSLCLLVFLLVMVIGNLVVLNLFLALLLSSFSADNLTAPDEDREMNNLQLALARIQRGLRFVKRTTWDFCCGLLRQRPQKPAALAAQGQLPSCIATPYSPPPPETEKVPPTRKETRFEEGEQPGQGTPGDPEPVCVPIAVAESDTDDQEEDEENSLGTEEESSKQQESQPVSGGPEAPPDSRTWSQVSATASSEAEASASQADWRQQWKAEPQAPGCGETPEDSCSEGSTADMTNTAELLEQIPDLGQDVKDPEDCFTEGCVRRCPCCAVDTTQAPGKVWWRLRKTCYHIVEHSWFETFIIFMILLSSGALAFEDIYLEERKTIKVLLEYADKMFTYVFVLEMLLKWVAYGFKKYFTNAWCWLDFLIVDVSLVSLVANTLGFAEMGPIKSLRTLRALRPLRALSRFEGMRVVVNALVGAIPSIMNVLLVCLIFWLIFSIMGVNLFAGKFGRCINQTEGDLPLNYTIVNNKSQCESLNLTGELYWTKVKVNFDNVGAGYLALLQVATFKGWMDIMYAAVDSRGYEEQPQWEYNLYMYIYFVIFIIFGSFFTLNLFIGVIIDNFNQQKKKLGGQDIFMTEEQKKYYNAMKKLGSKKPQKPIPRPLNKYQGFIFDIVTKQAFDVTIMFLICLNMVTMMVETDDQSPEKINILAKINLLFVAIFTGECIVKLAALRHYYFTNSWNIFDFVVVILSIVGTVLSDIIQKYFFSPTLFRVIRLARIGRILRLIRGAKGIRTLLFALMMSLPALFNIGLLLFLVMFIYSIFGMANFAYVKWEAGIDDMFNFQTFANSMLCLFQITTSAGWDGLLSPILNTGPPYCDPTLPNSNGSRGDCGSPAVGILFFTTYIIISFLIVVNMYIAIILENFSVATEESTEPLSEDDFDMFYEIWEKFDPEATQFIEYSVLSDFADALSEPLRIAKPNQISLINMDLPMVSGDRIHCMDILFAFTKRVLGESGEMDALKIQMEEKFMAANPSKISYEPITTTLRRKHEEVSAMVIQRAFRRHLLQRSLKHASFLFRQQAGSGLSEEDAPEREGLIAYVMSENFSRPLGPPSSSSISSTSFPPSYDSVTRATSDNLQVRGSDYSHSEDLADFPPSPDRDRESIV
Chain of Cytochrome P450 3A4 (P08684 whole entry): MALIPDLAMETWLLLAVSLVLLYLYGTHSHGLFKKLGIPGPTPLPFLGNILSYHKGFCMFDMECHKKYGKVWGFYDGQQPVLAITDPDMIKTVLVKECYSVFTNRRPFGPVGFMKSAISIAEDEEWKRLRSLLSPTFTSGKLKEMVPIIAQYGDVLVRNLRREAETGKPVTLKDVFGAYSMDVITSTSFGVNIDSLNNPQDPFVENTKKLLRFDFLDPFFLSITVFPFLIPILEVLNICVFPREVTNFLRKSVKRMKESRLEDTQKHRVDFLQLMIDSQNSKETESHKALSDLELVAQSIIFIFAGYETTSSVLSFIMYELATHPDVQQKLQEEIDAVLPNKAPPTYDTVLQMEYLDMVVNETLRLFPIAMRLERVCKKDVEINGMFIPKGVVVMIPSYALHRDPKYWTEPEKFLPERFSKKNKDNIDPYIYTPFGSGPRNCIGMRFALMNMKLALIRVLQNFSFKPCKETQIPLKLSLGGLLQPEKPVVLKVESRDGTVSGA

As to `O=C(CCC1(c2ccccc2)CCCN(C(=O)Nc2ccc(Cl)cc2)C1)Nc1nn[nH]n1` (stereo not drawn), the IC50 in assay [1] was 0.0014 µM; in assay [2], 27 µM; in [3] it was 0.034 µM; at Cytochrome P450 2C9 it was above 10 µM; at Epoxide hydrolase 1, above 100 µM; at Cytochrome P450 3A4, above 10 µM. In addition, the IC50 at Cytochrome P450 2D6 is above 10 µM; in assay [4], 0.0014 µM.

On to `O=C(CCC1(c2ccccc2)CCCN(C(=O)Nc2ccc(Cl)cc2)C1)N1CCOCC1` (stereo not drawn), for which the concentration for half-maximal inhibition (IC50) in assay [1] was below 0.001 µM; in assay [2] it was 29 µM; in assay [3], 0.1 µM; on L-type calcium channel, 26 µM; against Cytochrome P450 2C9, above 10 µM; at Cytochrome P450 3A4, above 10 µM. For the same compound, the IC50 at Cytochrome P450 2D6 is above 10 µM; in assay [4], 0.008 µM; in assay [5], above 10 µM.

As to `CC1(c2ccccc2)CCCN(C(=O)Nc2ccncc2)C1` (stereo not drawn), the IC50 was 5 µM in [2]; 0.349 µM in assay [3]; 15 µM at L-type calcium channel; above 10 µM against Cytochrome P450 2C9; above 100 µM against Epoxide hydrolase 1; below 10 µM on Cytochrome P450 3A4. The IC50 is above 10 µM on Cytochrome P450 2D6, 0.55 µM in assay [4] and above 10 µM in assay [5].

For the compound `CC1(c2ccccc2)CCCN(C(=O)NCc2ccc(-c3cccc(Cl)c3)cc2)C1` (stereo not drawn), the IC50 in assay [2] was 2 µM; in assay [3], 0.007 µM; against Epoxide hydrolase 1, 22 µM; on Cytochrome P450 3A4, below 10 µM; in [4], 0.014 µM.

With `O=C(O)CCC1(c2cccc(C(F)(F)F)c2)CCCN(C(=O)Nc2ccc(Cl)cc2)C1` (stereo not drawn), the IC50 in assay [2] is above 30 µM; in assay [3] it was 0.176 µM; at L-type calcium channel, above 30 µM; at Cytochrome P450 2C9, above 10 µM; against Epoxide hydrolase 1, above 100 µM; on Cytochrome P450 3A4, above 10 µM. Moreover, the 50% inhibitory concentration (IC50) at Cytochrome P450 2D6 is above 10 µM; in [4], 0.012 µM; in assay [5], above 10 µM.

With `O=C(O)CCC1(c2ccccn2)CCCN(C(=O)Nc2ccc(Cl)cc2)C1` (stereo not drawn), the IC50 in [2] is above 30 µM; in assay [3], 0.29 µM; at L-type calcium channel, above 30 µM; against Cytochrome P450 2C9, above 10 µM; against Cytochrome P450 3A4, above 10 µM; at Cytochrome P450 2D6 it was above 10 µM. Moreover, the concentration for half-maximal inhibition (IC50) was 0.019 µM in assay [4] and above 10 µM in assay [5].

Turning to `O=C(O)CCCC1(c2ccccc2)CCCN(C(=O)Nc2ccc(Cl)cc2)C1` (stereo not drawn), the half-inhibitory concentration (IC50) was 0.006 µM in [1]; above 30 µM in [2]; 0.176 µM in assay [3]; above 30 µM on L-type calcium channel; above 10 µM on Cytochrome P450 2C9; above 100 µM at Epoxide hydrolase 1. Further, the IC50 (on Cytochrome P450 3A4; against Cytochrome P450 2D6; in [5]) was above 10 µM each time.

In the case of `CC1(c2ccccc2)CCCN(C(=O)NCc2ccc(-c3ccccc3C(F)(F)F)cc2)C1` (stereo not drawn), the IC50 was 0.2 µM in [2]; 0.011 µM in assay [3]; 0.7 µM on L-type calcium channel; below 10 µM against Cytochrome P450 2C9; above 100 µM against Epoxide hydrolase 1; below 10 µM at Cytochrome P450 3A4. Besides, the results for the 50% inhibitory concentration (IC50) (against Cytochrome P450 2D6; in assay [4]; in assay [5]) were above 10 µM, 0.008 µM and above 1 µM, respectively.

For `CC1(c2ccccc2)CCCN(C(=O)Nc2ccc(-c3ccccc3)cc2)C1` (stereo not drawn), the IC50 in assay [2] was 21 µM; in [3], 0.006 µM; at L-type calcium channel, 0.9 µM; against Cytochrome P450 2C9, below 10 µM; on Cytochrome P450 3A4, above 10 µM; against Cytochrome P450 2D6 it was above 10 µM. Also, the 50% inhibitory concentration (IC50) was 0.007 µM in [4] and below 10 µM in assay [5].

Consider `O=C(O)CCC1(c2ccc(-c3ccccc3)cc2)CCCN(C(=O)Nc2ccc(OC(F)(F)F)cc2)C1` (stereo not drawn), for which the IC50 in [1] is below 0.001 µM; in assay [2] it was 21 µM; in assay [3], 0.413 µM; on L-type calcium channel it was above 30 µM; on Cytochrome P450 2C9 it was below 10 µM; at Cytochrome P450 3A4, above 10 µM. The IC50 at Cytochrome P450 2D6 is above 10 µM; in assay [5], below 10 µM.

Regarding `CC1(c2ccccc2)CCCN(C(=O)NCc2ccc(-c3ccc4[nH]ccc4c3)cc2)C1` (stereo not drawn), the IC50 in [1] is 0.003 µM; in assay [2] it was 0.8 µM; in [3] it was 0.006 µM; at L-type calcium channel, 1 µM; against Cytochrome P450 2C9, below 10 µM; against Epoxide hydrolase 1, 14 µM. The IC50 against Cytochrome P450 3A4 is above 10 µM; on Cytochrome P450 2D6, 10 µM; in assay [5], above 10 µM.

Regarding `CC1(c2ccccc2)CCCN(C(=O)NCCCc2cccnc2)C1` (stereo not drawn), the IC50 is 0.008 µM in assay [1]; 5 µM in [2]; above 10 µM against Cytochrome P450 2C9; 3 µM at Epoxide hydrolase 1; below 10 µM on Cytochrome P450 3A4; above 10 µM on Cytochrome P450 2D6. This compound also returned a half-maximal inhibitory concentration (IC50) in assay [4] of 0.007 µM.

In the case of `CC1(c2ccccc2)CCCN(C(=O)Nc2noc3ccccc23)C1` (stereo not drawn), the IC50 is 18 µM in assay [2]; 0.207 µM in assay [3]; 19 µM at L-type calcium channel; below 10 µM at Cytochrome P450 2C9; above 10 µM against Cytochrome P450 3A4; above 10 µM against Cytochrome P450 2D6. Besides, the IC50 in assay [5] is below 10 µM.

On to `N#CCCC1(c2ccccc2)CCCN(C(=O)Nc2ccc(Cl)cc2)C1` (stereo not drawn), for which the IC50 in assay [1] was below 0.001 µM; in [2], 10 µM; in assay [3], 0.016 µM; at L-type calcium channel, 7 µM; at Cytochrome P450 2C9 it was above 10 µM; against Epoxide hydrolase 1 it was above 100 µM. The IC50 (against Cytochrome P450 3A4; against Cytochrome P450 2D6; in assay [5]) was above 10 µM throughout.

On to `CCN(CC)C(=O)CCC1(c2ccccc2)CCCN(C(=O)Nc2ccc(Cl)cc2)C1` (stereo not drawn), for which the concentration for half-maximal inhibition (IC50) was 6 µM in assay [2]; 0.031 µM in assay [3]; 1 µM at L-type calcium channel; above 10 µM at Cytochrome P450 2C9; below 10 µM against Cytochrome P450 3A4; above 10 µM on Cytochrome P450 2D6. For the same compound, the IC50 in [4] was 0.003 µM; in assay [5], above 10 µM.

Consider `O=C(O)CCC1(c2ccncc2)CCCN(C(=O)Nc2ccc(Cl)cc2)C1` (stereo not drawn), for which the IC50 in assay [2] was above 30 µM; in [3], 0.467 µM; at L-type calcium channel, above 30 µM; against Cytochrome P450 2C9, 10 µM; against Epoxide hydrolase 1 it was above 100 µM; against Cytochrome P450 3A4, above 10 µM. Moreover, the IC50 was above 10 µM on Cytochrome P450 2D6, 0.03 µM in [4] and above 10 µM in [5].

With `O=C(O)CCC1(c2cccnc2)CCCN(C(=O)Nc2ccc(Cl)cc2)C1` (stereo not drawn), the 50% inhibitory concentration (IC50) in assay [2] was above 30 µM; in [3], 0.331 µM; on L-type calcium channel, above 30 µM; on Cytochrome P450 2C9 it was above 10 µM; on Cytochrome P450 3A4 it was above 10 µM; against Cytochrome P450 2D6, above 10 µM. For the same compound, the IC50 in [4] was 0.028 µM; in assay [5], above 10 µM.

Consider `COC(=O)CCC1(c2ccccc2)CCCN(C(=O)Nc2ccc(Cl)cc2)C1` (stereo not drawn), for which the IC50 in assay [3] is 0.003 µM; in assay [4], below 0.001 µM.

Regarding `CC1(c2ccccc2)CCCN(C(=O)NCCc2ccc3nccnc3c2)C1` (stereo not drawn), the half-inhibitory concentration (IC50) was 0.003 µM in assay [1]; 9 µM in assay [2]; 0.019 µM in assay [3]; below 10 µM on Cytochrome P450 2C9; above 100 µM at Epoxide hydrolase 1; below 10 µM on Cytochrome P450 3A4. The IC50 on Cytochrome P450 2D6 is 10 µM.
